From ChEMBL document CHEMBL3877285, “Design of a doxorubicin-peptidomimetic conjugate that targets HER2-positive cancer cells” (Eur J Med Chem, 2017)
Values belong to the molecule of their own block, whether it stands above or below them.

How the values were obtained:
[1] = biological target: T1, Receptor tyrosine-protein kinase erbB-2 (Homo sapiens, UniProt P04626); assay: Binding affinity to HER2 extracellular domain (unknown origin) by SPR assay
[2] = Cell cycle arrest in human BT474 cells assessed as S phase accumulation at 1 uM incubated for 1 hr followed by 24 hrs incubation in drug free medium by propidium iodide staining based flow cytometry (reference value: 8.4 to 13.6%); type: functional; settings: BT-474
Method in brief: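 About 2 × 10⁵ BT-474 cells exposed 1 h, then 24 h in drug-free, serum-free medium. Cells were fixed in 70% ethanol for 2 h at −20 °C, then stained with 100 μg/mL RNase plus 40 μg/mL propidium iodide for 30 min at 4 °C. DNA content was read by FACS (10,000 events). Triplicate.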

[3] = Cell cycle arrest in human BT474 cells assessed as G2/M phase accumulation at 1 uM incubated for 1 hr followed by 24 hrs incubation in drug free medium by propidium iodide staining based flow cytometry; type: functional; settings: BT-474
Method in brief: (§1)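 About 2 × 10⁵ BT-474 cells were exposed to 1 μM for 1 h, then kept 24 h in drug-free, serum-free medium. Cells were fixed in 70% ethanol (2 h, −20 °C) and stained with 100 μg/mL RNase plus 40 μg/mL propidium iodide (4 °C, 30 min). DNA content was read on 10,000 cells by FACS. Experiments were done in triplicate.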

[4] = Cell cycle arrest in human BT474 cells assessed as G0/G1 phase accumulation at 1 uM incubated for 1 hr followed by 24 hrs incubation in drug free medium by propidium iodide staining based flow cytometry; type: functional; settings: BT-474; method in brief: as §1
[5] = Antiproliferative activity against human MCF10A cells after 72 hrs by CellTiter-Glo assay; type: cell-based; settings: MCF-10A
Method in brief: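 Cells were kept at 37 °C, 5% CO2. Media: RPMI-1640 (BT-474, MCF-7), EMEM (Calu-3), McCoy's (SKBR-3), DMEM (MCF-10A), each with 10% FBS, 1% pen-strep and 1% insulin. 10,000 cells per well were dosed with serial dilutions in serum-free medium. Luminescence was read by CellTiter-Glo and IC50 taken from the dose-response curve. Each experiment was run three times (SD).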

[6] = Antiproliferative activity against human Calu3 cells after 24 hrs by CellTiter-Glo assay; type: functional, cell-based; settings: Calu-3, 24 h
Method in brief: (§2)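 10,000 cells per well, plated the day before treatment. Triplicate wells got serially diluted drug (0.001 to 100 μM) in serum-free medium at 37 °C. 1% SDS and 1% DMSO served as controls. After a PBS wash, CellTiter-Glo was added for about 20 min and luminescence read. IC50 came from the dose-response curve. Each experiment was run three times (SD).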

[7] = Drug uptake in cytoplasm of human SKBR3 cells at 5 uM after 30 mins by DAPI staining based confocal microscopic method; type: ADME, cell-based; settings: sk-br-3, 0.5 h
Method in brief: (§3)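 SKBR-3 cells were seeded and treated 24 h later, then incubated at 37 °C for 30 min, 4 h or 24 h. Cells were fixed with methanol for 5 min at −20 °C and mounted in DAPI.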

[8] = Antiproliferative activity against human BT474 spheroids after 3 days by CellTiter-Glo assay; type: functional; settings: BT-474, 72 h
Method in brief: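 They were treated at 0.001–10 μM for 3 days at 37 °C, with 1% SDS and 1% DMSO as controls. Viability was read by 3D CellTiter-Glo luminescence and IC50 taken from the log plot. Each experiment was run three times (SD).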

[9] = Drug uptake in nucleus of human SKBR3 cells at 5 uM after 4 hrs by DAPI staining based confocal microscopic method; type: ADME, cell-based; settings: sk-br-3, 4 h
Method in brief: (§4)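 SKBR-3 cells were seeded for 24 h, then exposed to 5 μM at 37 °C for 30 min, 4 h or 24 h. Cells were PBS-washed, fixed in methanol at −20 °C for 5 min and mounted with DAPI.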

[10] = Drug uptake in human SKBR3 cells at 5 uM after 24 hrs by DAPI staining based confocal microscopic method; type: ADME, cell-based; settings: sk-br-3, 24 h; method in brief: as §3
[11] = Antiproliferative activity against human SKBR3 cells after 24 hrs by CellTiter-Glo assay; type: functional, cell-based; settings: SK-BR-3, 24 h; method in brief: as §2
[12] = Antiproliferative activity against human Calu3 cells after 48 hrs by CellTiter-Glo assay; type: functional, cell-based; settings: Calu-3, 48 h; method in brief: as §2
[13] = Antiproliferative activity against human BT474 cells after 48 hrs by CellTiter-Glo assay; type: functional, cell-based; settings: BT-474, 48 h; method in brief: as §2
[14] = biological target: T1, Receptor tyrosine-protein kinase erbB-2; assay: Binding affinity to HER2 domain-4 (unknown origin) by SPR assay
[15] = Drug uptake in nucleus of human SKBR3 cells at 5 uM after 30 mins by DAPI staining based confocal microscopic method; type: ADME, cell-based; settings: sk-br-3, 0.5 h; method in brief: as §4
[16] = Drug uptake in human MCF7 cells at 5 uM after 30 mins by DAPI staining based confocal microscopic method; type: ADME, cell-based; settings: mcf7, 0.5 h
Method in brief: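 MCF-7 cells were run like the SKBR-3 imaging: 37 °C for 30 min, 4 h or 24 h, methanol fixation at −20 °C, and DAPI mounting.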

[17] = Antiproliferative activity against human BT474 cells after 24 hrs by CellTiter-Glo assay; type: functional, cell-based; settings: BT-474, 24 h; method in brief: as §2
[18] = Drug degradation in human SKBR3 cells at 50 uM after 4 hrs by HPLC method; type: ADME, cell-based, SK-BR-3; settings: read-out: Drug degradation
Method in brief: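 About 15,000 trypsinised SKBR-3 cells were resuspended with 50 μM (final) conjugate in serum-free medium at 37 °C, one sample per time point (0 min–48 h). Cells were lysed with chilled acetonitrile, sonicated and centrifuged, and the supernatant was cleaned on Sep-Pak. Intact-conjugate peak area was measured by C18 reversed-phase HPLC and expressed relative to time zero. Each time point was run in triplicate.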

[19] = Drug uptake in cytoplasm of human SKBR3 cells at 5 uM after 4 hrs by DAPI staining based confocal microscopic method; type: ADME, cell-based; settings: sk-br-3, 4 h; method in brief: as §4
[20] = Drug uptake in human MCF7 cells at 5 uM after 24 hrs by DAPI staining based confocal microscopic method; type: ADME, cell-based; settings: mcf7, 24 h
[21] = Antiproliferative activity against human MCF7 cells after 72 hrs by CellTiter-Glo assay; type: functional, cell-based; settings: MCF7, 72 h
Method in brief: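 Cells were kept at 37 °C, 5% CO2. 10,000 cells per well were dosed with serial dilutions in serum-free medium. Luminescence was read by CellTiter-Glo and IC50 taken from the dose-response curve. Each experiment was run three times (SD).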

[22] = Drug uptake in cytoplasm of human SKBR3 cells at 5 uM after 24 hrs by DAPI staining based confocal microscopic method; type: ADME, cell-based; settings: sk-br-3, 24 h; method in brief: as §4

T1 sequence (P04626 whole entry, the tested form may be a part): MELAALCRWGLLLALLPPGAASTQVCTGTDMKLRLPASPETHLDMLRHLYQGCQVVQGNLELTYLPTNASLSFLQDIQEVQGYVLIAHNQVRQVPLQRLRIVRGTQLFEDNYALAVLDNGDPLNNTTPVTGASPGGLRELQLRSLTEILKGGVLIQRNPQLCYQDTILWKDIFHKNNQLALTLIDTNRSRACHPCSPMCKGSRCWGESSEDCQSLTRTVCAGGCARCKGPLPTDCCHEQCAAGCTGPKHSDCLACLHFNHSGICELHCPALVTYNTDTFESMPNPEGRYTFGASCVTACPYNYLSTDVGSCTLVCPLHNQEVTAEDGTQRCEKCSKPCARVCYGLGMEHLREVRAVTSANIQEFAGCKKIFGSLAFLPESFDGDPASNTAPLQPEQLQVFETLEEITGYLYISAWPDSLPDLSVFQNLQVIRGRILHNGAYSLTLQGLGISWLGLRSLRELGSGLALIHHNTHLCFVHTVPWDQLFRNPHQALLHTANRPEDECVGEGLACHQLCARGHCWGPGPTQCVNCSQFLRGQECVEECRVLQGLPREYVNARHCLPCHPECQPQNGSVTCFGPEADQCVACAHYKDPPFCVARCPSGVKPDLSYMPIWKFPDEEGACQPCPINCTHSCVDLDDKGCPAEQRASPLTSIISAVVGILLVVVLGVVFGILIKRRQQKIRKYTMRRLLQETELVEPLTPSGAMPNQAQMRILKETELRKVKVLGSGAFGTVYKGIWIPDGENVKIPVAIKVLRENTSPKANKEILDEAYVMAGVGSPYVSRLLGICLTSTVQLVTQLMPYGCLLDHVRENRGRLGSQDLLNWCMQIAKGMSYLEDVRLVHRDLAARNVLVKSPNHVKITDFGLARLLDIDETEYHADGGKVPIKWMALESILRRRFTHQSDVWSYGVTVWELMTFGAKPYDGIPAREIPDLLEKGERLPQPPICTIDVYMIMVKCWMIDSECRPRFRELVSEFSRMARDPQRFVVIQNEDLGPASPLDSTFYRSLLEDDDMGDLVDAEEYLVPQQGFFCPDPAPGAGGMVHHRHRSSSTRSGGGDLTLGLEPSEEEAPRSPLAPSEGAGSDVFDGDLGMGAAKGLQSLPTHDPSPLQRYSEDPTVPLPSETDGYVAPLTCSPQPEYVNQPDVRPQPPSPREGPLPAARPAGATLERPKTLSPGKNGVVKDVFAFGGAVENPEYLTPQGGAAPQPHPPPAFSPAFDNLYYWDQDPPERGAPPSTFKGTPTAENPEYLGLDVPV

Kd [1]: 1 µM
SMILES: N=C(N)NCCC[C@H](N)C(=O)N[C@@H](CC(=O)N[C@@H](Cc1ccccc1)C(=O)O)c1cccc2ccccc12
Activity [2]: 5.7% | Activity [3]: 23.6% | Activity [4]: 67% | IC50 [5]: > 50 µM

Drug uptake [7]: Active | Drug uptake [9]: Active | Drug uptake [10]: Active | Kd [14]: 11000 µM | Drug uptake [15]: Active | Drug uptake [16]: Active
SMILES: COc1cccc2c1C(=O)c1c(O)c3c(c(O)c1C2=O)C[C@@](O)(C(=O)CO)C[C@@H]3O[C@H]1C[C@H](N)[C@H](O)[C@H](C)O1 [DOXORUBICIN]
IC50 [6]: 0.27 µM | IC50 [8]: 0.18 µM | IC50 [11]: 0.034 µM | IC50 [12]: 0.11 µM | Activity [2]: 3.7% | IC50 [13]: 0.041 µM | IC50 [5]: 0.15 µM | IC50 [17]: 0.053 µM

SMILES: COc1cccc2c1C(=O)c1c(O)c3c(c(O)c1C2=O)C[C@@](O)(C(=O)CO)C[C@@H]3O[C@H]1C[C@H](NC(=O)CCCC(=O)N[C@@H](CCCNC(=N)N)C(=O)N[C@@H](CC(=O)N[C@@H](Cc2ccccc2)C(=O)O)c2cccc3ccccc23)[C@H](O)[C@H](C)O1
Drug uptake [9]: Active | metabolised at 4 h, 50 µM [18]: 50% | Drug uptake [19]: Active | Drug uptake [20]: Active | IC50 [21]: 0.8 µM | Drug uptake [22]: Active | Drug uptake [15]: Active
